The record followed here is ChEMBL document CHEMBL3627661, “Synthesis and biological evaluation of di-aryl urea derivatives as c-Kit inhibitors” (Bioorg Med Chem, 2015).

Some results are limits rather than exact numbers.

Assay [1] concerns the target Epidermal growth factor receptor (Homo sapiens, UniProt P00533). In words: Inhibition of human EGFR after 1 hr using [gamma-32P]ATP.
Assay [2] addresses Hepatocyte growth factor receptor (Homo sapiens, UniProt P08581). In words: Inhibition of c-MET (unknown origin) by radiometric protein kinase assay.
Assay [3] has as its target Proto-oncogene tyrosine-protein kinase Src (Homo sapiens, UniProt P12931). In words: Inhibition of Src (unknown origin) by radiometric protein kinase assay.
Assay [4] concerns the target Vascular endothelial growth factor receptor 1 (Homo sapiens, UniProt P17948). In words: Inhibition of VEGFR1 (unknown origin) by radiometric protein kinase assay.
The target in assay [5] is RAF proto-oncogene serine/threonine-protein kinase (Homo sapiens, UniProt P04049). In words: Inhibition of Raf (unknown origin) by radiometric protein kinase assay.
Chain of RAF proto-oncogene serine/threonine-protein kinase (P04049 whole entry): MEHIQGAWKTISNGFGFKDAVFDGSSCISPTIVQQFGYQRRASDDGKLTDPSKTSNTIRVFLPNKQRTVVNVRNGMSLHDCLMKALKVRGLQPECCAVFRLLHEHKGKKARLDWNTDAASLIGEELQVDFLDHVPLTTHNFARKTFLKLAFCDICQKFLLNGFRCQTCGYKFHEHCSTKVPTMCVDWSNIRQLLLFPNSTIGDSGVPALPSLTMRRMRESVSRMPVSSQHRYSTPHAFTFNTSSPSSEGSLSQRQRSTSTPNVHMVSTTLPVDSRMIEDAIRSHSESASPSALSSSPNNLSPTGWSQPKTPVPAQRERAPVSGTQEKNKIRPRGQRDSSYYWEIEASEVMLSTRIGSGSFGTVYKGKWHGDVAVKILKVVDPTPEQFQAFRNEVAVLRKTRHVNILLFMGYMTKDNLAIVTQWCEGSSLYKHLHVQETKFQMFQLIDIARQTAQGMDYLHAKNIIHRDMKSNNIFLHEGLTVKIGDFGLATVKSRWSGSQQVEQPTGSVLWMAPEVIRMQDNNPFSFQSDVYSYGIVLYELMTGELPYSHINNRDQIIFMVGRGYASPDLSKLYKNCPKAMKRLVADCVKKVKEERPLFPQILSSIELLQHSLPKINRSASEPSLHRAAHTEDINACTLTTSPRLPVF
In assay [6] the target is Platelet-derived growth factor receptor beta (Homo sapiens, UniProt P09619). Put plainly: Inhibition of PDGFR-beta (unknown origin) by radiometric protein kinase assay.
Chain of Platelet-derived growth factor receptor beta (P09619 whole entry): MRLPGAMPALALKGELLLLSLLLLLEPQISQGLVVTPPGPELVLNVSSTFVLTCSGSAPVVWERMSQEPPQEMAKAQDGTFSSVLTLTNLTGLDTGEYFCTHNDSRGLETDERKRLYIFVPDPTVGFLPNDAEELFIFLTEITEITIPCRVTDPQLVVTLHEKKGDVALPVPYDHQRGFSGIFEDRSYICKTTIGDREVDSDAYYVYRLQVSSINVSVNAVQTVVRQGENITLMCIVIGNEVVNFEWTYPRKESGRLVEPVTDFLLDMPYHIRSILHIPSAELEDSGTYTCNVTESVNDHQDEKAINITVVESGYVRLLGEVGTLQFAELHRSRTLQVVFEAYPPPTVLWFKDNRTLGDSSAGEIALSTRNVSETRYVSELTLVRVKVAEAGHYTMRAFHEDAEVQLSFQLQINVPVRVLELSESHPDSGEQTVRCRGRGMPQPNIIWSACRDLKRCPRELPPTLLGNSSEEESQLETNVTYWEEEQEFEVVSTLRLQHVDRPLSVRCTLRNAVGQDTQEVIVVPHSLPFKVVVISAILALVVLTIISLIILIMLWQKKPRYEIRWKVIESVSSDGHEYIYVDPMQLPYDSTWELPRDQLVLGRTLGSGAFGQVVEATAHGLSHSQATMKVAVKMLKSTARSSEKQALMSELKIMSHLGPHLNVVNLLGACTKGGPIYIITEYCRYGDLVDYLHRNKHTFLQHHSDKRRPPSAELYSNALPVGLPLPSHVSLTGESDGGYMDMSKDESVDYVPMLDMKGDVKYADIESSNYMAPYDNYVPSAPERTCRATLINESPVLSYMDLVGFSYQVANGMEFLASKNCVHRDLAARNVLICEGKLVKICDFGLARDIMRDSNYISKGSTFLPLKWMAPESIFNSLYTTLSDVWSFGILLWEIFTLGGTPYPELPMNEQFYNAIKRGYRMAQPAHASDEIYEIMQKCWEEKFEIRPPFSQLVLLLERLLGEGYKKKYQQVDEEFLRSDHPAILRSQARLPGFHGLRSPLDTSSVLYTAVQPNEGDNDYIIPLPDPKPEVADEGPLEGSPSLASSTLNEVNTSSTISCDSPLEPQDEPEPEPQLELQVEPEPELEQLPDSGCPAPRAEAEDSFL
Assay [7] deals with Vascular endothelial growth factor receptor 3 (Homo sapiens, UniProt P35916). Put plainly: Inhibition of VEGFR3 (unknown origin) by radiometric protein kinase assay.
For assay [8], the target named is Mast/stem cell growth factor receptor Kit (Homo sapiens, UniProt P10721). Put plainly: Inhibition of c-Kit (unknown origin) by radiometric protein kinase assay.
Chain of Mast/stem cell growth factor receptor Kit (P10721 whole entry): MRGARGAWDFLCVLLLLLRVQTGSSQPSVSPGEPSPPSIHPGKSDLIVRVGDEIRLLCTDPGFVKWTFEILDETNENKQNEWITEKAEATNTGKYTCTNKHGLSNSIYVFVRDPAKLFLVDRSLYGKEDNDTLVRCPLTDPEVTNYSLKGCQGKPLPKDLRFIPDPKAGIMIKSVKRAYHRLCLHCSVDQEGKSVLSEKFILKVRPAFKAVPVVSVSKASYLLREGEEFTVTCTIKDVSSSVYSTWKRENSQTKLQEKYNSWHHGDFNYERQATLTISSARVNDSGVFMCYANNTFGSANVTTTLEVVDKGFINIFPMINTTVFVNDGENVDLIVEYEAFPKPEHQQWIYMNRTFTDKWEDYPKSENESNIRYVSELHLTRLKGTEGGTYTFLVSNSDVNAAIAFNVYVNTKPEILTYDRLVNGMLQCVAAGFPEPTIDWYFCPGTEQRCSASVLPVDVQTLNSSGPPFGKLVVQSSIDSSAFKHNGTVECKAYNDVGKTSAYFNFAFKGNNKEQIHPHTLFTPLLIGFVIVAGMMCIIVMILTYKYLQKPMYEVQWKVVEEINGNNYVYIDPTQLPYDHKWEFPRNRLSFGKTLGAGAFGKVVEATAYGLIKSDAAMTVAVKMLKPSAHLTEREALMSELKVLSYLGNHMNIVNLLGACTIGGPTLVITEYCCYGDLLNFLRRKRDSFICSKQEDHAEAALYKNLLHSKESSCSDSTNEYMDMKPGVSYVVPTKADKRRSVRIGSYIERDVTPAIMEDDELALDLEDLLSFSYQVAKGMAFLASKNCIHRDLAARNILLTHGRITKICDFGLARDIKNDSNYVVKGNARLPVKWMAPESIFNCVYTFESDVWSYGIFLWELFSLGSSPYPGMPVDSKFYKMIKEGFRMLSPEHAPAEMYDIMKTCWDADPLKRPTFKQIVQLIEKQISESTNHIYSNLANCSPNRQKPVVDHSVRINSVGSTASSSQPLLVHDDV
Assay [9] addresses Vascular endothelial growth factor receptor 2 (Homo sapiens, UniProt P35968). Put plainly: Inhibition of human recombinant VEGFR-2 after 1 hr using [gamma-32P]ATP. An outline of the steps: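 Recombinant human VEGFR-2 (10 ng) was incubated for 1 h at 28 °C with varying compound concentrations. Kinase buffer: Tris 50 mM pH 7.5, BSA, MnCl2 1.5 mM, MgCl2 10 mM, DTT 2.5 mM, Na3VO4, β-glycerophosphate 5 mM. Substrate was poly(Glu4/Tyr), with ATP plus [γ-32P]ATP; final DMSO was 0.1%. The reaction was stopped with 100% TCA, wells were washed with 10% TCA, and each well was counted for 1 min.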

Chain of Vascular endothelial growth factor receptor 1 (P17948 whole entry): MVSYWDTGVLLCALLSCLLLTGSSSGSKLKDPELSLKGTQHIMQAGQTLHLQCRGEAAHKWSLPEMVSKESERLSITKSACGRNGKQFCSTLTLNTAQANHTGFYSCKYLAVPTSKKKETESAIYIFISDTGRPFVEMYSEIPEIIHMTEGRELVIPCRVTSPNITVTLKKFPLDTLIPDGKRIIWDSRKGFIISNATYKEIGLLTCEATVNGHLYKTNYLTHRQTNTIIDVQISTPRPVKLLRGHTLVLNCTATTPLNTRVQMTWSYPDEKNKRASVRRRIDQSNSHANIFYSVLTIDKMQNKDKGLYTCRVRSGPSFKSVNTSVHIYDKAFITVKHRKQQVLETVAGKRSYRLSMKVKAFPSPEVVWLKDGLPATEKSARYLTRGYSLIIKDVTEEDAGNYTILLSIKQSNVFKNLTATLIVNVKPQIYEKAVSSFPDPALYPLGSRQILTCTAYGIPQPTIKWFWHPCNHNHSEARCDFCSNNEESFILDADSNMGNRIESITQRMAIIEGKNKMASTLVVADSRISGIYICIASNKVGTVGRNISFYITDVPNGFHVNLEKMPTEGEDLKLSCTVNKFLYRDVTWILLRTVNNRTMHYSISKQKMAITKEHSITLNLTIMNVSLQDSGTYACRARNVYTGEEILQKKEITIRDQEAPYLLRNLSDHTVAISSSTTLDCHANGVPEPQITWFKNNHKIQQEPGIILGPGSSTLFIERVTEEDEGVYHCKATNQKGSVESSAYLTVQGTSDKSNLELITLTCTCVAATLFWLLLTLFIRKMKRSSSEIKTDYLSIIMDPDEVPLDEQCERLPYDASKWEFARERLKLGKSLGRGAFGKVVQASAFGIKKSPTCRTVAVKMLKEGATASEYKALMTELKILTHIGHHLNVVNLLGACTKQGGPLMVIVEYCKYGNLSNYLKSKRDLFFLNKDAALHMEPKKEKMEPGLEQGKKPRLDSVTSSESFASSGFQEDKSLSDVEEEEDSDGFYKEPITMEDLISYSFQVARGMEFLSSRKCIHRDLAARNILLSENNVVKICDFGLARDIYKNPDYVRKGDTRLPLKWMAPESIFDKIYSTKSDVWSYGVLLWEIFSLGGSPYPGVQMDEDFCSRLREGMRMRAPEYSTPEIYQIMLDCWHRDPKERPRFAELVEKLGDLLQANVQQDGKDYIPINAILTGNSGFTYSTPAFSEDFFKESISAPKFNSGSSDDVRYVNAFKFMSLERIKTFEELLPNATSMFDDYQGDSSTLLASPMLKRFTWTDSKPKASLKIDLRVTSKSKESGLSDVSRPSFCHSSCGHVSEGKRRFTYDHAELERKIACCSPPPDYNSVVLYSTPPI
Chain of Proto-oncogene tyrosine-protein kinase Src (P12931 2-536 limits assumed): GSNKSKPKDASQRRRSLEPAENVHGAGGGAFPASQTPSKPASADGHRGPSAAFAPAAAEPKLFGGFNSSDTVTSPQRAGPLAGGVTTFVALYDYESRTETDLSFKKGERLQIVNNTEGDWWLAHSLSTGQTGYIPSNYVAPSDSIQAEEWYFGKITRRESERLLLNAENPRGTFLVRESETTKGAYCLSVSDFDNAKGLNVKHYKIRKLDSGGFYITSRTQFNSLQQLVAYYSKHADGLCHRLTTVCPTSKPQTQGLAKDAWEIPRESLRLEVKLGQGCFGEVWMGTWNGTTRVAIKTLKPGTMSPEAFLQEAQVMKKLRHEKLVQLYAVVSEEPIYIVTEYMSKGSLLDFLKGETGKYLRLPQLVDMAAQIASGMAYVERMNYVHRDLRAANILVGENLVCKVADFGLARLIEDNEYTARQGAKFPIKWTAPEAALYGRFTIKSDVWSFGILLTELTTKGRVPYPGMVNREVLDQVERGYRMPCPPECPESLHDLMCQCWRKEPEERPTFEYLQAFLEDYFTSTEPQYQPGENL

What is called IC50 is the concentration that inhibits the measured activity by half. Compound `Fc1ccc(Nc2ncnc3ccccc23)cc1Cl` gave an IC50 in [1] of 30 nM.
On to `COc1cc2ncnc(Oc3ccc(NC(=O)Nc4cccc(Br)c4)cc3)c2cc1OC`, for which the 50% inhibitory concentration (IC50) worked out at 2310 nM in [2]; 5470 nM in [3]; 46 nM in assay [4]; 930 nM in assay [5]; 5 nM in assay [6]; 9 nM in [7]. The compound further had a half-maximal inhibitory concentration (IC50) in [8] of 16 nM.
The compound `Fc1ccc(Nc2ncnc3sccc23)cc1Cl` displayed a 50% inhibitory concentration (IC50) in [1] of 2980 nM.
With `Fc1ccc(Nc2ncnc3sc4c(c23)CCCC4)cc1Cl`, the values for the IC50 in assay [9] and in assay [1] were greater than 10000 nM and 1330 nM, respectively.
Compound `CCOC(=O)Nc1ccc(Nc2ncnc3ccccc23)cc1C` registered a concentration for half-maximal inhibition (IC50) in assay [1] greater than 10000 nM.
For the compound `CCOC(=O)Nc1ccc(Nc2ncnc3sc4c(c23)CCCC4)cc1C`, the half-inhibitory concentration (IC50) in [9] and in [1] was greater than 10000 nM in each case.
As to `COc1cc2ncnc(Nc3ccc(NC(=O)Nc4cccc(Br)c4)cc3)c2cc1OC`, the results for the IC50 in [9], in assay [8] and in assay [1] were 12 nM, 3 nM and 7710 nM, respectively.
`O=C(Nc1ccc(Nc2ncnc3ccccc23)cc1)Nc1cccc(Br)c1`: the half-maximal inhibitory concentration (IC50) in assay [2] is greater than 10000 nM; in assay [3], greater than 10000 nM; in assay [9] it was 91 nM; in assay [4] it was 5750 nM; in assay [5], greater than 10000 nM; in assay [6] it was 850 nM. Moreover, the values for the half-maximal inhibitory concentration (IC50) in assay [7], in [8] and in [1] were 47 nM, 1 nM and greater than 10000 nM, respectively.
As for `O=C(Nc1ccc(Nc2ncnc3sccc23)cc1)Nc1cccc(Br)c1`, the IC50 in assay [2] is greater than 10000 nM; in assay [3], greater than 10000 nM; in assay [4] it was greater than 10000 nM; in [5], 4020 nM; in assay [6], 2120 nM; in [7], 1980 nM. Also, the IC50 in [8] was 1 nM; in assay [1] it was greater than 10000 nM.
For the compound `O=C(Nc1ccc(Nc2ncnc3sc4c(c23)CCCC4)cc1)Nc1cccc(Br)c1`, the IC50 in assay [2] is greater than 10000 nM; in assay [3], 7640 nM; in [9] it was 310 nM; in assay [4], 7150 nM; in assay [5] it was greater than 10000 nM; in assay [6], 2820 nM. For the same compound, the values for the IC50 in [7], in assay [8] and in assay [1] were 420 nM, 6 nM and 3950 nM, respectively.
Compound `Fc1ccc(Oc2ncnc3ccccc23)cc1Cl` came in with an IC50 in assay [1] of 590 nM.
For the compound `Fc1ccc(Oc2ncnc3sc4c(c23)CCCC4)cc1Cl`, the IC50 was 3500 nM in assay [9] and greater than 10000 nM in [1].
Compound `CCOC(=O)Nc1ccc(Oc2ncnc3cc(OC)c(OC)cc23)cc1C` yielded an IC50 in assay [1] greater than 10000 nM.
On to `CCOC(=O)Nc1ccc(Oc2ncnc3ccccc23)cc1C`, for which the half-inhibitory concentration (IC50) in assay [9] was 710 nM; in assay [1] it was greater than 10000 nM.
`CCOC(=O)Nc1ccc(Oc2ncnc3sccc23)cc1C`: the IC50 in assay [1] was greater than 10000 nM.
In turn, `COc1cc2ncnc(Oc3ccc(NC(=O)Nc4cccc(Br)c4)c(Cl)c3)c2cc1OC` gave an IC50 in assay [1] greater than 10000 nM.
With `O=C(Nc1ccc(Oc2ncnc3ccccc23)cc1)Nc1cccc(Br)c1`, the concentration for half-maximal inhibition (IC50) in [2] is greater than 10000 nM; in assay [3], greater than 10000 nM; in [9], 8 nM; in assay [4] it was 650 nM; in [5], 6220 nM; in [6] it was 320 nM. Besides, the IC50 in [7] was 7 nM; in assay [8], 14 nM; in assay [1] it was greater than 10000 nM.
Turning to `O=C(Nc1ccc(Oc2ncnc3sccc23)cc1)Nc1cccc(Br)c1`, the 50% inhibitory concentration (IC50) in [2] was greater than 10000 nM; in assay [3], greater than 10000 nM; in assay [9] it was 18 nM; in assay [4] it was 1080 nM; in assay [5] it was greater than 10000 nM; in assay [6] it was 570 nM. Besides, the IC50 in assay [7] is 6 nM; in assay [8], 11 nM; in assay [1], greater than 10000 nM.
Compound `Cc1cc(Oc2ncnc3sccc23)ccc1NC(=O)Nc1cccc(Br)c1` registered an IC50 in assay [1] greater than 10000 nM.
`O=C(Nc1cccc(Br)c1)Nc1ccc(Oc2ncnc3sccc23)cc1Cl`: the concentration for half-maximal inhibition (IC50) in assay [1] is greater than 10000 nM.
For `O=C(Nc1ccc(Oc2ncnc3sc4c(c23)CCCC4)cc1)Nc1cccc(Br)c1`, the IC50 in assay [2] was greater than 10000 nM; in [3], 8460 nM; in assay [9], 11 nM; in assay [4], 1700 nM; in assay [5] it was 5840 nM; in assay [6] it was 2300 nM. Moreover, the IC50 in assay [7] is 1020 nM; in assay [8] it was 17 nM; in [1], greater than 10000 nM.
Turning to `Cc1cc(Oc2ncnc3sc4c(c23)CCCC4)ccc1NC(=O)Nc1cccc(Br)c1`, the IC50 in assay [9] was found to be 34 nM; in assay [1], 3290 nM.
`O=C(Nc1cccc(Br)c1)Nc1ccc(Oc2ncnc3sc4c(c23)CCCC4)cc1Cl`: the IC50 amounted to 15 nM in [9] and 1260 nM in [1].
